Values joined by “and” are separate entries in the source; they are usually repeats but may differ in a detail not shown here. Equal values may be shown once.
Experiments:
[1] = target: influenza H1N1 virus neuraminidase (Influenza A virus, UniProt P03468); test: Neuraminidase inhibition screening assay; type: biochemical
MDCK cells = test: Cell viability assay; type: cell-based, canine; conditions: 24 h, MTT
In short: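 Confluent MDCK cells (grown in DMEM with 10% FBS, penicillin and streptomycin, 5% CO2) were exposed to graded concentrations of test compound for 24 h. Viability was measured by MTT. The maximum non-toxic dose was taken from this assay and then used in the infection assays.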

neuraminidase = type: cell-based, influenza virus A/Font Monmouth/47(H1N1, FM1)
IAV nucleoprotein (NP) = test: Indirect immunofluorescence of viral NP in H1N1-infected MDCK cells; type: cell-based, influenza virus A/Font Monmouth/47(H1N1, FM1); conditions: at MNTD, 8 h after infection, compared to virus group
In short: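 Confluent MDCK monolayers were infected with 100 μL of 100 TCID50 H1N1 for 2 h at 37 °C. Inoculum was removed and test compound was added at its maximum non-toxic dose in DMEM. At 8 h post-infection, cells were fixed in ice-cold acetone/methanol (40:60) for 15 min. Staining used mouse anti-NP monoclonal antibody (1:100 in PBS, 1 h), then Alexa Fluor 488 anti-mouse IgG (1:100, 1 h), with DAPI for nuclei; imaged by fluorescence microscopy.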

[2] = test system: influenza virus A/Font Monmouth/47(H1N1, FM1); type: cell-based
[3] = test system: influenza A/Font Monmouth/47(H1N1, FM1) virus; design: species or system NIH mice; conditions: mouse, in vivo
TNF-α = test: Cytokine in lung homogenate of IAV-infected mice; type: in vivo; conditions: day 5 after infection; different doses, except 25 mg/kg/day
In short: (§1)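 Female SPF NIH mice (13–15 g) were infected with mouse-adapted IAV A/Font Monmouth/47 (H1N1, FM1). Controls were normal and placebo (saline, 0.5% Tween 80) groups. On day 5 post-infection, lungs were homogenised and centrifuged (4000×g, 15 min, 4 °C), and supernatants were stored at −80 °C. Cytokines were measured by anti-mouse ELISA kits; n = 10; mean ± SD of 3 separate experiments.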

[4] = test system: influenza A/Font Monmouth/47(H1N1, FM1) virus; test: Survival experiments in IAV-infected mice; type: in vivo, NIH mice; conditions: 100, 50 and 25 mg/kg/day, pre-infection and post-infection, oral gavage, 2 LD50, vs placebo
[5] = Dose safety of curcumin in mice; type: in vivo; conditions: 100 mg/kg/day
IL-6 = test: Cytokine in lung homogenate of IAV-infected mice; type: in vivo; conditions: day 5 after infection; different doses (100, 50, 25 mg/kg/day)
In short: as §1

IFN-γ = test: Cytokine in lung homogenate of IAV-infected mice; type: in vivo; conditions: day 5 after infection; different doses (100, 50, 25 mg/kg/day)
In short: as §1

[6] = IC50, NA activity inhibition assay

Sequence of influenza H1N1 virus neuraminidase (P03468 whole entry): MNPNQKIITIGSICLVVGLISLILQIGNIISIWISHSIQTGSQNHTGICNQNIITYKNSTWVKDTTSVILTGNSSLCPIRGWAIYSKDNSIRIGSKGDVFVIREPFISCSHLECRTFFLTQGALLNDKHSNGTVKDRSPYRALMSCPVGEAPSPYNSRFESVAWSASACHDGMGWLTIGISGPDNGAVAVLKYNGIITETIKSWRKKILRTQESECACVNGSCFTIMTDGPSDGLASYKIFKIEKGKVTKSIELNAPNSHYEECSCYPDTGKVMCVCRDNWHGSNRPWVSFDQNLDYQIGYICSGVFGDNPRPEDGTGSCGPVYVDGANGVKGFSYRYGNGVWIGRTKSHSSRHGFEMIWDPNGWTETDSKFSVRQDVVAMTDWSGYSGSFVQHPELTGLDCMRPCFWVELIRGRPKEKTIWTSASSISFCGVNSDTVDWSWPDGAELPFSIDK

Compound	MNTD (maximum non-toxic dose) (MDCK cells) [µM]	decrease of NA activity (neuraminidase)	neuraminidase activity in cell supernatant (neuraminidase) [mU/mL]	viral NP localisation (immunofluorescence) (IAV nucleoprotein (NP))	decrease of mRNA expression level of M gene [2]	mRNA expression level of M gene [2] [µM]	IC50 [1, 6] [µM]	further results
COc1cc(/C=C/C(=O)CC(=O)/C=C/c2ccc(O)c(OC)c2)ccc1O [Curcumin-d6]								IC50 ([1]; NA activity inhibition assay): 18800 µM
Tetramethylcurcumin	15	2.65 fold	0.37 ± 0.06	less NP was observed in the cytoplasm	about 3.85 fold	0.26 ± 0.07		IC50 ([1]; NA activity inhibition assay): 226 µM; pIC50 (expt.) ([1]; converted from IC50): 3.65
COc1cc(/C=C/C(=O)CC(=O)CCc2ccc(O)c(OC)c2)ccc1O [Dihydrocurcumin]	20	~1.81 fold	0.54 ± 0.02	a strong green fluorescent signal was observed in the cytoplasm	~1.20 fold	0.83 ± 0.09		IC50 ([1]; NA activity inhibition assay): 219 µM; pIC50 (expt.) ([1]; converted from IC50): 3.66
COc1cc(CCC(=O)CC(=O)CCc2ccc(O)c(OC)c2)ccc1O [Tetrahydrocurcumin]							203	
COc1cc(/C=C/C(=O)CC(=O)/C=C/c2ccc(O)c(OC)c2)ccc1O [Curcumin]	25	about 2.04 fold	0.48 ± 0.03	less NP was observed in the cytoplasm	about 5.26 fold	0.19 ± 0.03	450	Lung index inhibition [3]: 22.42% and 23.6% and 35.75^** %; Lung pathological change degree [3]: 1.10 ± 0.39 and 0.92 ± 0.47 and 1.02 ± 0.55; TNF-α level in lung homogenate (TNF-α): significantly attenuated the increases; average survival time [4]: prolonged the average survival time; death protection rate [4]: promote the death protection rate significantly; weight and clinical symptoms (dose safety) [5]: remained stable in weight and showed no significant clinical symptoms; IL-6 level in lung homogenate (IL-6): significantly attenuated the increases; IFN-γ level in lung homogenate (IFN-γ): significantly attenuated the increases
O=C(/C=C/c1ccc(O)cc1)CC(=O)/C=C/c1ccc(O)cc1 [Bisdemethoxycurcumin]	20	2.45 fold	0.40 ± 0.01	a strong green fluorescent signal was observed in the cytoplasm	about 2.13 fold	0.47 ± 0.11	70.1	
NC(=O)c1ncn([C@@H]2O[C@H](CO)[C@@H](O)[C@H]2O)n1 [Ribavirin, reference compound]								Lung index [3]: 0.94 ± 0.29; Lung index inhibition [3]: 43%; Lung pathological change degree [3]: 0.87 ± 0.52
COc1cc(CCC(O)CC(O)CCc2ccc(O)c(OC)c2)ccc1O (centres unmarked) [Octahydrocurcumin]							1530	
[2H]C([2H])([2H])Oc1cc(/C=C/C(=O)CC(=O)/C=C/c2ccc(O)c(OC([2H])([2H])[2H])c2)ccc1O [Curcumin-d6]								pIC50 (expt.) ([1]; converted from IC50): 1.73
COc1cc(/C=C/C(O)=C/C(=O)/C=C/c2ccc(O)cc2)ccc1O [Demethoxycurcumin]							200	
CCC(CC)O[C@@H]1C=C(C(=O)O)C[C@H](N)[C@H]1NC(C)=O [Oseltamivir carboxylate, reference compound]					about 11.11 fold			
COc1ccc(/C=C/C(=O)/C=C(O)/C=C/c2ccc(OC)c(OC)c2)cc1OC [Dimethylcurcumin]							1610	
COc1cc(CCC(=O)CC(O)CCc2ccc(O)c(OC)c2)ccc1O (centres unmarked) [Hexahydrocurcumin]							33700	IC50 ([1]; pIC50 (expt.), converted from IC50): 33900 µM

— publication PMC7125423 (Archives of Pharmacal Research, 2020)
